{
  "source": "BindingDB's records for doi:10.1021/jm970460b",
  "about": "(University of Wisconsin-Milwaukee, 1998)",
  "molecular_target": "Gamma-aminobutyric acid receptor subunit alpha-6/beta-3/gamma-2 (Homo sapiens, UniProt Q16445+P18507+P28472)",
  "sequence (Q16445 whole entry)": "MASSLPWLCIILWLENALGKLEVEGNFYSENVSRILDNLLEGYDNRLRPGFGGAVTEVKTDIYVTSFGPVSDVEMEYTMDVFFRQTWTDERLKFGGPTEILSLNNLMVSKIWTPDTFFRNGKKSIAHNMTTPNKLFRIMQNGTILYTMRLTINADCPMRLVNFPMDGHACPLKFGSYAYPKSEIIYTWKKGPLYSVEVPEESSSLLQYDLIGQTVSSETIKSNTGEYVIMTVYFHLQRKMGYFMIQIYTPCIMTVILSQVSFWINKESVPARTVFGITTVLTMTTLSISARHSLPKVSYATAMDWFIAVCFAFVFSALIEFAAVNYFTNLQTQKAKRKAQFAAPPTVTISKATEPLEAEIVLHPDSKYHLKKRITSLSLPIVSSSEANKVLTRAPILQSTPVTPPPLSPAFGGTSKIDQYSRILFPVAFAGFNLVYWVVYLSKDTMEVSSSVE",
  "sequence (P18507 as listed by the source)": "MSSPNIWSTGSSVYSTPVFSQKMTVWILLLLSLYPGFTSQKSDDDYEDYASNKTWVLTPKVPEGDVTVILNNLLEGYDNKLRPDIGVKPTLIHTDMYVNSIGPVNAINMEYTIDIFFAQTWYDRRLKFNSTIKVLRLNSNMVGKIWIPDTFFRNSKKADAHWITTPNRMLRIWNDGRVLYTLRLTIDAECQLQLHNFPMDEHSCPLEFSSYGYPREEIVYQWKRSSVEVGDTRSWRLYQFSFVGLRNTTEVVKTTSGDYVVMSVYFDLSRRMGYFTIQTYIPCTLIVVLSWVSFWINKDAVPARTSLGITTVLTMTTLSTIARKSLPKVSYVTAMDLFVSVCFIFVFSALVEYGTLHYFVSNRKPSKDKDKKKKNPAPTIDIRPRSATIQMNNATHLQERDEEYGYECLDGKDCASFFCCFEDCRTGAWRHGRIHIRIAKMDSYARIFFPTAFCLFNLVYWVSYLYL",
  "sequence (P28472 whole entry)": "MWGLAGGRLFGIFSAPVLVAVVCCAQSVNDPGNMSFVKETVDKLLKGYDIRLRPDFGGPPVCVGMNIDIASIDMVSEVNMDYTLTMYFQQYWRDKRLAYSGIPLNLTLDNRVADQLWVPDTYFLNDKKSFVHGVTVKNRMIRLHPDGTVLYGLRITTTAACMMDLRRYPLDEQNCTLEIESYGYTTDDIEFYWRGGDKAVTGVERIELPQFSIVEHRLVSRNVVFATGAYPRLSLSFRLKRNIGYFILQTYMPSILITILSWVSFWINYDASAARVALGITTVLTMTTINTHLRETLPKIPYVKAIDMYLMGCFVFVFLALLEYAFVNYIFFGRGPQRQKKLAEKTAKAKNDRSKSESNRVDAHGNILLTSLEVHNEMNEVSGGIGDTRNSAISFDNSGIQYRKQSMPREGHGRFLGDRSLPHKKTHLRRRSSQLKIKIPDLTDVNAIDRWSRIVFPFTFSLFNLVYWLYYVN",
  "assay": "Binding affinity measured using LtK- cell membranes expressing Gamma-aminobutyric acid A receptor alpha-6-beta-3-gamma-2",
  "procedure,_shortened": "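Cells scraped, resuspended in 10 mM KH2PO4/100 mM KCl, pH 7.4. Incubation 1 h at 4 °C to equilibrium, filtration, scintillation counting. Ki from iterative least-squares fit, mean of two determinations.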",
  "data": [
    {"compound": "CCOC(=O)c1[nH]cc2nc3ccc(OCc4ccccc4)cc3c-2c1COC", "note": "[6-Benzyloxy-4-methoxymethyl-9H-beta-carboline-3-carboxylic acid ethyl ester]", "values": [
      {"measurement": "Ki", "result": "> 1000", "unit": "nM"}
    ]}
  ]
}
